Sampled rows, rich in hits. Any-hit rate of the full collection: about 2.2%.
Granule exo inh: blocks lytic granule exocytosis. AID 651702. actives 0.66% (n = 360,000). inhibition, % at 10 µM. TALL-104 LAMP-1 surface exposure, flow cytometry; cells stimulated with thapsigargin and PMA;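 active = inhibition above about 55%, limit read from the data; inconclusive = no clear call, values can overlap the other calls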
Myeloid diff 2: promotes myeloid progenitor differentiation | ER-HoxA9 myeloid progenitors, lysozyme-GFP differentiation, flow cytometry | calls only at 10 µM | actives 1% (n = 360,000) | AID 624256;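 active = normalized GFP-positive differentiation at or above the plate's own cutoff, the solvent-only control mean plus 3 SD; inconclusive = no clear call, values can overlap the other calls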;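 note: cells exposed to compound for four days before flow analysis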
CSN inh: CSN deneddylation inhibition | Q92905 | Purified CSN, SCF-Nedd8-OG deneddylation, fluorescence polarization | inhibition, % at 12.5 µM | actives 0.38% (n = 360,000);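 active = pattern-corrected inhibition above about 35%, with an unprinted fluorescence ratio check between 0.5 and 1.5, limit read from the data, passing the limit was not always enough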;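 note: 0% = enzyme with substrate and 100% = substrate without enzyme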
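Assay system: Purified human Csn5 enzyme expressed in HEK293T cells | Amount: Enzyme 0.24 nM | Measured by: Fluorescence polarization readout | Medium: Tris/NaCl/DTT buffer, pH 7.5 | Compound dosing: One concentration, 12.5 µM, 0.25% DMSO | Times: 90 min incubation of compound, enzyme and substrate at room temperature | Control set: no-enzyme wells high, enzyme-with-substrate wells low | Read-out: % inhibition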
HNF4A DNA FP: change in binding of human HNF4 alpha to DNA. P41235. HNF4a-FITC DNA binding, fluorescence polarization, 1 h. activity change, % at 10 µM. actives 0.3% (n = 360,000); in the data active = activity change above about 30%, passing the limit was not always enough
Target sequence (P41235 whole entry, looked up): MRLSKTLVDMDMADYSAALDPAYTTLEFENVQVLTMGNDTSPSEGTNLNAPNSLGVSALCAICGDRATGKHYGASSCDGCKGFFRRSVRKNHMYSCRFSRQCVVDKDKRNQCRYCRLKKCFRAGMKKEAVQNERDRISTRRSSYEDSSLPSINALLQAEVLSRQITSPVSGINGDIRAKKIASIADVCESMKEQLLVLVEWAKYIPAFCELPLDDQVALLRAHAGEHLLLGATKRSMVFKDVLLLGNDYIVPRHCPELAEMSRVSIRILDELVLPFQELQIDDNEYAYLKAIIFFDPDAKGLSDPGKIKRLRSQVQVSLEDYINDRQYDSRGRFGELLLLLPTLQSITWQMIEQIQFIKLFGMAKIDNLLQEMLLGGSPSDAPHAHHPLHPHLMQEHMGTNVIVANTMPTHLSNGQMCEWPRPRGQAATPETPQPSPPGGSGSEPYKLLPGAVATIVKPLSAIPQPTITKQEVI
Myeloid diff: promotes myeloid progenitor differentiation. shares compounds with Myeloid diff 2. ER-HoxA9 myeloid progenitors, GFP/Mac1 double-positive flow. calls only. actives 2% (n = 2,300);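 active = share of green or green-and-red cells above 9 and 9% in run 1 or 4 and 3% in run 2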
GFP autofluor: counter-screen for myeloid differentiation promoters: compound fluorescence; fluorescence response, % (concentration not given with the values); actives 7.4% (n = 2,300); shares compounds with Myeloid diff 2; AID 651707; ER-HoxA9 myeloid progenitors, no estrogen, GFP autofluorescence flow cytometry; vehicle wells 0%, positive control 100%;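 active = over 5% cells positive for green fluorescent reporter, or over 2% positive for both it and APC stain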;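 note: range taken on the double positive population between DMSO and positive control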
Starred values were filed as active, the others as inactive; i = inactive; ? = inconclusive; · = no result given; + = active, no number.

SMILES	Granule exo inh	Myeloid diff 2	CSN inh	HNF4A DNA FP	Myeloid diff	GFP autofluor
COc1ccc(OC)c(NC(=O)CNC(=O)c2ccc([N+](=O)[O-])cc2)c1	-0.2	i	-2.9	4.6	i	0.0
COc1ccc(N2CCN(c3ccc(N4C(=O)COCC4=O)cc3[N+](=O)[O-])CC2)cc1	-3.5	i	-14.0	2.3	i	0.2
Cc1ccccc1Nc1nc(N)nc(CSc2n[nH]c(N)n2)n1	-2.8	+	-4.3	3.0	i	0.0
CN1CCN(S(=O)(=O)c2cccc(C(=O)Nc3ccccc3N3CCCCC3)c2)CC1	4.4	i	-5.6	-3.8	i	0.0
Cc1cccc(NC(=O)CN2C(=O)N/C(=C/c3cc(C)n(C(C)C)c3C)C2=O)c1	0.1	i	11.0	-0.9	·	·
CCCCCCC1CCC(C(=O)Nn2c(C)nc3ccccc3c2=O)CC1 (centres undefined)	29.9	i	-3.2	-0.3	i	0.0
Nc1ncnc2c1ncn2[C@@H]1O[C@H](CNCc2ccccc2OC2OC(CO)C(O)C(O)C2O)[C@@H](O)[C@H]1O (some centres undefined)	-0.9	i	0.5	0.3	·	·
CN1CCN(c2ccc(CNC(=O)c3ccc(-c4ccc(F)c(F)c4)c4ccoc34)cc2)CC1	49.1	+	-1.2	2.6	i	2.5
CCc1c(C)nc2ncnn2c1Nc1ccc(C)cc1	-0.4	i	-1.0	0.1	·	·
CCN(C(=O)CN1CCc2ccccc21)c1c(N)n(Cc2ccccc2)c(=O)[nH]c1=O	-3.2	i	3.2	15.8	i	0.2
CC1=CC(C)(C)N(C(=O)CCl)c2cc(C)ccc21	-0.1	i	-4.5	3.0	i	0.0
Cc1c(CCOC(=O)CC23CC4CC(CC(C4)C2)C3)sc[n+]1CC(=O)c1ccc(Br)cc1	14.2	+	-0.3	1.1	i	0.5
Cc1ccc(CNS(=O)(=O)c2ccc(CN3C(=O)c4cccnc4C3=O)cc2)o1	-4.0	?	-0.9	-0.6	·	·
Cc1cccc(CN2CCC(C(=O)Nc3cccc(-c4cscn4)c3)CC2)n1	3.8	i	4.8	2.4	·	·
Cc1cc(C)nc(NC2=NCC(=O)N2c2ccc(F)c(Cl)c2)n1	-3.3	i	0.6	0.1	·	·
C=Cn1cc[n+](CC(=O)c2ccc(OC)cc2)c1	-5.0	+	-1.7	-1.6	i	0.6
Cc1ccc(NC(=O)C(C)OC(=O)/C=C/c2ccccc2)cc1S(=O)(=O)N1CCOCC1 (centres undefined)	10.9	i	-0.6	-3.0	·	·
CC(C)(C)NNC(=S)Nc1ccc(S(=O)(=O)N2CCOCC2)cc1	-4.2	i	-3.2	-3.0	i	0.0
CC(c1ccccc1)N1C(=O)CC(Sc2ncccc2C(=O)O)C1=O (centres undefined)	7.0	·	1.8	-2.4	i	3.4
COc1ccc(N2CCN(CC(=O)NCc3ccccc3)CC2)cc1	0.0	i	-1.6	0.1	·	·
O=C(O)c1cccnc1Nc1ccc(Cl)cc1	0.2	+	-4.2	2.3	+	0.5
COc1ccc(C(=O)Nc2ccccc2C(=O)NCCN2CCOCC2)cc1	-0.4	i	2.1	-0.9	·	·
Cc1ccc2oc(=O)c3cnn(CC(=O)N4CCCc5ccccc54)c3c2c1	2.7	i	-2.7	1.8	i	0.2
O=C(Cc1ccc([N+](=O)[O-])cc1)Nc1ccc2c(c1)CCC2	-4.8	?	3.6	-1.8	·	·
COc1ccc2c(c1)-c1ccccc1S(=O)(=O)N2C(C)=O	1.0	i	4.8	3.7	i	0.0
SMILES	Granule exo inh	Myeloid diff 2	CSN inh	HNF4A DNA FP	Myeloid diff	GFP autofluor
C=CCNC(=O)CSc1ncc2c(n1)-c1c(csc1SC)CC2	-0.1	i	-3.3	-0.2	·	·
Cc1ccc(-c2nc(C=Nc3ccc(O)cc3)c(O)o2)cc1	-2.4	i	1.2	4.7	i	0.0
CC1(C2CC2)NC(=O)N(CC(=O)Nc2ccccc2C#N)C1=O (centres undefined)	-2.4	i	-1.0	-2.3	·	·
CCc1c(C)nc2ncnn2c1NC1CCCc2ccccc21 (centres undefined)	-1.0	i	3.8	1.2	i	0.3
COc1ccc(N2C(=O)CN=C2Nc2nc(C)cc(C)n2)cc1OC	4.4	+	-9.4	1.8	i	0.3
COc1ccc(CNC(=O)C2CCN(S(=O)(=O)c3ccc4c(c3)N(C(C)=O)CCO4)CC2)cc1	-0.4	i	-4.9	-6.5	·	·
O=C(CSc1nnc(NC(=O)c2ccccc2)s1)NC1CCCC1	-13.8	?	-0.3	-0.8	·	·
O=c1[nH][nH]c(-c2ccccc2O)c1C(C[N+](=O)[O-])c1ccc(Cl)cc1Cl (centres undefined)	-0.5	i	0.5	-0.2	i	1.1
CC(C)CN(C(=O)c1ccc([N+](=O)[O-])s1)c1c(N)n(Cc2ccccc2)c(=O)[nH]c1=O	-3.7	+	5.8	5.6	i	0.7
O=C(Nc1ccc(-c2nc3c(ccc4ccccc43)o2)cc1)c1ccco1	0.2	+	0.9	4.1	i	0.3
CCOc1ncccc1C(=O)N1CCN(S(=O)(=O)c2ccc3ccccc3c2)CC1	-1.9	i	-5.5	0.8	i	0.0
CC1=C(C(=O)OCc2ccccc2)C(/C=C/c2ccccc2)NC(=S)N1 (centres undefined)	20.8	i	-16.6	-1.8	·	·
CS(=O)(=O)Nc1ccc(C2=NN(S(=O)(=O)c3ccccc3)C(c3cccs3)C2)cc1 (centres undefined)	1.5	i	9.2	38.5	·	·
N#CCC(CNc1ncc(C(F)(F)F)cc1Cl)OC(=O)c1cccc([N+](=O)[O-])c1 (centres undefined)	3.9	i	-0.8	0.2	i	1.0
COc1ccc2c(c1)NC(=O)CC(c1ccccc1)=N2	5.2	i	-1.8	-2.4	i	0.0
Cc1cc(C)nc(SCc2ccc(C(=O)N/N=C/c3ccccn3)cc2)n1	11.3	i	6.0	3.2	i	0.4
NC(=O)CC(NC(=O)Cc1ccc(Br)cc1)c1ccc(NC2CCCCCCC2)c([N+](=O)[O-])c1 (centres undefined)	-2.8	i	28.5	44.0	·	·
CC1=C(C(=O)OC(C)C)C(c2cccs2)N2C(=O)CCSC2=N1 (centres undefined)	-0.3	i	6.8	-2.5	i	0.2
COc1ccc2c(c1)CCC(C)N2S(=O)(=O)c1ccc(C2CNC(=O)C2)cc1 (centres undefined)	3.6	·	-2.9	-4.0	i	0.0
CSC1=NSC2=NC(=O)/C(=C/c3coc4ccc(O)cc4c3=O)C(=N)N12	-4.2	+	125.5	102.6	i	1.6
CCOC(=O)c1ccc(NCn2c(=O)oc3ccccc32)cc1	0.5	i	27.6	21.8	i	44.5*
Cc1cc(C(=O)Nc2ccon2)ccc1[N+](=O)[O-]	0.8	i	-0.3	0.0	·	·
CCCc1cc(=O)n2[nH]c(NC(=O)c3ccco3)nc2n1	-9.5	i	0.9	3.1	·	·
O=C(OCc1ccccc1)N1CCC2CC1c1cc(Cl)ccc12 (centres undefined)	1.8	?	6.0	1.7	i	0.3

Screens: PubChem, several laboratories
